Data on 35 compounds can be found in ChEMBL document CHEMBL1649405, “Structure-activity relationships study of 6-chloro-4-(2-chlorophenyl)-3-(2-hydroxyethyl) quinolin-2(1H)-one derivatives as novel non-nucleoside anti-hepatitis B virus agents” (Eur J Med Chem, 2011).

Usually IC50 stands for the concentration at which inhibition is half-maximal. What is called CC50 is the concentration giving 50% cytotoxicity.

Data set [1] concerns Hepatitis B virus. In words: Antiviral activity against Hepatitis B virus infected in human HepG2(2.2.15) cells assessed as inhibition of viral surface antigen secretion after 6 days by ELISA. In kind it is functional, organism-based. The following applies: HepG2 2.2.15, 144 h. Put shortly: (§1)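 HepG 2.2.15 cells in DMEM with 10% FBS, 37 °C, 5% CO2. Treated for 6 days with refeeding every other day. Culture medium centrifuged at 6000 g to clear debris. HBeAg or HBsAg measured by quantitative ELISA on a microplate reader. IC50 = concentration giving 50% inhibition of secretion. Mean of two independent experiments.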

Data set [2] has as its system Hepatitis B virus. The experiment in a line: Antiviral activity against Hepatitis B virus infected in human HepG2(2.2.15) cells assessed as inhibition of viral e antigen secretion after 6 days by ELISA. In kind it is functional, organism-based. The following applies: HepG2 2.2.15, 144 h. In short, it runs like this: as §1
For orientation: ELISA stands for enzyme-linked immunosorbent assay.

Data set [3] is described as follows: Cytotoxicity against human HepG2(2.2.15) cells. Format: cell-based. In short, it runs like this: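 HepG 2.2.15 cells in DMEM with 10% FBS, 37 °C, 5% CO2. CC50 = concentration killing 50% of cells. Mean of two independent experiments.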
The nature of data set [4]: Selectivity index, ratio of CC50 for human HepG2(2.2.15) cells to IC50 for Hepatitis B virus infected in human HepG2(2.2.15) cells assessed as inhibition of viral surface antigen secretion. In kind it is functional. In short, it runs like this:
(§2)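 Ratio of CC50 in HepG 2.2.15 cells to the IC50 for HBeAg or HBsAg secretion. Both values come from ELISA and cytotoxicity runs on the same cell line. Each input is the mean of two independent experiments.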

Data set [5] is described as follows: Selectivity index, ratio of CC50 for human HepG2(2.2.15) cells to IC50 for Hepatitis B virus infected in human HepG2(2.2.15) cells assessed as inhibition of viral e antigen secretion. In kind it is functional. In short, it runs like this:
as §2

For the compound `O=C(COc1ccccc1)OCCc1c(-c2ccccc2Cl)c2cc(Cl)ccc2[nH]c1=O`, the IC50 is 56 µM in the data set on Hepatitis B virus [1] and greater than 81 µM with Hepatitis B virus [2]. Also, in data set [3], the CC50 worked out at 81 µM. Further, the entries for the “Selectivity Index” value in data set [4] and in data set [5] were 1.5 and less than 1, respectively.
Consider `O=C(CN1C(=O)c2ccccc2C1=O)OCCc1c(-c2ccccc2Cl)c2cc(Cl)ccc2[nH]c1=O`, for which the 50% inhibitory concentration (IC50) is 170 µM in the data set on Hepatitis B virus [1] and greater than 960 µM in the data set with Hepatitis B virus [2]. This compound also returned a CC50 in data set [3] of 960 µM. For the same compound, the entries for the “Selectivity Index” value in data set [4] and in data set [5] were 5.7 and less than 1, respectively.
As for `CCCCCCCC(=O)OCCc1c(-c2ccccc2Cl)c2cc(Cl)ccc2[nH]c1=O`, the IC50 in the data set on Hepatitis B virus [1] is 40 µM; in the data set with Hepatitis B virus [2], greater than 78 µM. The compound further registered a CC50 in data set [3] of 78 µM. Moreover, the figures for the “Selectivity Index” value in data set [4] and in data set [5] were 1.9 and less than 1, respectively.
The matching figures for `CCCCC(=O)OCCc1c(-c2ccccc2Cl)c2cc(Cl)ccc2[nH]c1=O`: 82 µM, greater than 200 µM, 200 µM, 2.4 and less than 1.
Take `Clc1ccc2nc3c(c(-c4ccccc4Cl)c2c1)CCO3`: the IC50 in the data set on Hepatitis B virus [1] and in the data set on Hepatitis B virus [2] was greater than 280 µM throughout. This compound also came in with a CC50 in data set [3] greater than 280 µM.
As for `Nc1ccn([C@@H]2CS[C@H](CO)O2)c(=O)n1` [LAMIVUDINE], the IC50 with Hepatitis B virus [1] is 27000 µM; in the data set with Hepatitis B virus [2], 30000 µM. For the same compound, the “Selectivity Index” value in data set [4] was found to be 1.1; in data set [5], 1.
With `O=C(OCCc1c(-c2ccccc2Cl)c2cc(Cl)ccc2[nH]c1=O)C1CCCCC1`, the IC50 in the data set on Hepatitis B virus [1] was 27 µM; in the data set on Hepatitis B virus [2], 34 µM. Besides, the CC50 in data set [3] turned out to be 38 µM. For the same compound, the “Selectivity Index” value in data set [4] is on record as 1.4; in data set [5] it was 1.1.
For `O=C(OCCc1c(-c2ccccc2Cl)c2cc(Cl)ccc2[nH]c1=O)C1CCCC1`, in that order: 46 µM, 46 µM, 46 µM, 1 and 1.
The matching figures for `O=C(O)Cc1c(-c2ccccc2Cl)c2cc(Cl)ccc2[nH]c1=O`: 350 µM, greater than 950 µM, 950 µM, 2.8 and less than 1.
The matching figures for `N#CCC(=O)OCCc1c(-c2ccccc2Cl)c2cc(Cl)ccc2[nH]c1=O`: 75 µM, greater than 100 µM, 100 µM, 1.3 and less than 1.
For `O=C(O)CCC(=O)OCCc1c(-c2ccccc2Cl)c2cc(Cl)ccc2[nH]c1=O`, the results for the IC50 with Hepatitis B virus [1] and with Hepatitis B virus [2] were 150 µM and greater than 110 µM, respectively. In addition, in data set [3], the CC50 stood at 110 µM. Moreover, the “Selectivity Index” value in data set [4] and in data set [5] was less than 1 in each case.
Regarding `C=CCn1c(=O)c(CCO)c(-c2ccccc2Cl)c2cc(Cl)ccc21`, the values for the IC50 in the data set on Hepatitis B virus [1] and with Hepatitis B virus [2] were 10 µM and 12 µM, respectively. For the same compound, half-maximal cytotoxicity in data set [3] (CC50) was put at 23 µM. In addition, the results for the “Selectivity Index” value in data set [4] and in data set [5] were 2.3 and 1.9, respectively.
Turning to `CC(C)C(=O)OCCc1c(-c2ccccc2Cl)c2cc(Cl)ccc2[nH]c1=O`, the IC50 with Hepatitis B virus [1] is 37 µM; in the data set on Hepatitis B virus [2] it was greater than 62 µM. The same compound had a CC50 in data set [3] of 62 µM. Moreover, the figures for the “Selectivity Index” value in data set [4] and in data set [5] were 1.7 and less than 1, respectively.
As for `O=c1c(CCO)c(-c2ccccc2Cl)c2cc(Cl)ccc2n1Cc1ccccc1`, the IC50 in the data set on Hepatitis B virus [1] and in the data set on Hepatitis B virus [2] was 12 µM throughout. In data set [3], this compound came in with a CC50 of 26 µM. Besides, the “Selectivity Index” value in data set [4] and in data set [5] was 2.2 each time.
As for `C/C=C/C=C/C(=O)OCCc1c(-c2ccccc2Cl)c2cc(Cl)ccc2[nH]c1=O`, the IC50 was found to be 23 µM with Hepatitis B virus [1] and 26 µM in the data set on Hepatitis B virus [2]. This compound also had a CC50 in data set [3] of 440 µM. Further, the figures for the “Selectivity Index” value in data set [4] and in data set [5] were 19 and 17, respectively.
For `Cn1c(=O)c(CCO)c(-c2ccccc2Cl)c2cc(Cl)ccc21`, in that order: 22 µM, 34 µM, 34 µM, 1.6 and 1.
For `CCC(=O)OCCc1c(-c2ccccc2Cl)c2cc(Cl)ccc2[nH]c1=O`, in that order: 59 µM, 62 µM, 95 µM, 1.6 and 1.5.
In the case of `O=C(/C=C/c1cccnc1)OCCc1c(-c2ccccc2Cl)c2cc(Cl)ccc2[nH]c1=O`, the IC50 in the data set on Hepatitis B virus [1] was 34 µM; with Hepatitis B virus [2], 2200 µM. This compound registered a CC50 in data set [3] of 39 µM. Also, the “Selectivity Index” value in data set [4] was 1.1; in data set [5], less than 1.
Take `O=c1[nH]c2ccc(Cl)cc2c(-c2ccccc2Cl)c1CCO`: the IC50 was determined as 86 µM with Hepatitis B virus [1] and 360 µM with Hepatitis B virus [2]. In data set [3], the CC50 came to 380 µM. Moreover, the “Selectivity Index” value in data set [4] stood at 4.4; in data set [5] it was 1.
On to `CC(=O)NCC(=O)OCCc1c(-c2ccccc2Cl)c2cc(Cl)ccc2[nH]c1=O`, for which the IC50 in the data set on Hepatitis B virus [1] is 74 µM; in the data set with Hepatitis B virus [2], greater than 110 µM. Further, half-maximal cytotoxicity in data set [3] (CC50) was put at 110 µM. The “Selectivity Index” value in data set [4] is recorded as 1.4; in data set [5] it was less than 1.
For `O=C(OCCc1c(-c2ccccc2Cl)c2cc(Cl)ccc2[nH]c1=O)c1ccccc1`, in that order: 32 µM, greater than 43 µM, 43 µM, 1.42 and less than 1.
For `C/C=C(\C)C(=O)OCCc1c(-c2ccccc2Cl)c2cc(Cl)ccc2[nH]c1=O`, the results for the IC50 in the data set with Hepatitis B virus [1] and in the data set on Hepatitis B virus [2] were 58 µM and 62 µM, respectively. In data set [3], this compound displayed a CC50 of 350 µM. Besides, the “Selectivity Index” value was found to be 6.1 in data set [4] and 5.6 in data set [5].
`O=CCc1c(-c2ccccc2Cl)c2cc(Cl)ccc2[nH]c1=O`: the IC50 in the data set with Hepatitis B virus [1] was 76 µM; in the data set with Hepatitis B virus [2], greater than 120 µM. The compound also came in with a CC50 in data set [3] of 120 µM. The “Selectivity Index” value in data set [4] is reported as 1.6; in data set [5] it was less than 1.
Regarding `Clc1ccc2nc3c(c(-c4ccccc4Cl)c2c1)CCS3`, the IC50 in the data set on Hepatitis B virus [1] and in the data set with Hepatitis B virus [2] was greater than 2400 µM throughout. Further, in data set [3], the CC50 was greater than 2400 µM.
Regarding `CC(=O)N1CCC(C(=O)OCCc2c(-c3ccccc3Cl)c3cc(Cl)ccc3[nH]c2=O)CC1`, the results for the IC50 in the data set with Hepatitis B virus [1] and in the data set on Hepatitis B virus [2] were 51 µM and greater than 82 µM, respectively. Besides, the CC50 in data set [3] was 82 µM. Besides, the “Selectivity Index” value in data set [4] was 1.6; in data set [5] it was less than 1.
In the case of `CC(=O)OCCc1c(-c2ccccc2Cl)c2cc(Cl)ccc2[nH]c1=O`, the IC50 in the data set with Hepatitis B virus [1] was 74 µM; in the data set on Hepatitis B virus [2], greater than 27 µM. Also, the CC50 in data set [3] turned out to be 27 µM. In addition, the “Selectivity Index” value in data set [4] and in data set [5] was less than 1 throughout.
`O=C(OCCc1c(-c2ccccc2Cl)c2cc(Cl)ccc2[nH]c1=O)c1cccnc1`: the IC50 in the data set on Hepatitis B virus [1] and in the data set with Hepatitis B virus [2] was 55 µM throughout. In addition, the midpoint of cytotoxicity in data set [3], the CC50, lay at 170 µM. Besides, the “Selectivity Index” value in data set [4] and in data set [5] was 3 in each case.
Take `CC12CCC(C(=O)OCCc3c(-c4ccccc4Cl)c4cc(Cl)ccc4[nH]c3=O)(OC1=O)C2(C)C` (stereo not drawn): the IC50 in the data set on Hepatitis B virus [1] is 1500 µM; with Hepatitis B virus [2], greater than 1800 µM. For the same compound, the CC50 in data set [3] was greater than 1800 µM. The “Selectivity Index” value in data set [4] was greater than 1.2.
As for `O=C(OCCc1c(-c2ccccc2Cl)c2cc(Cl)ccc2[nH]c1=O)c1cccs1`, the IC50 in the data set with Hepatitis B virus [1] and in the data set on Hepatitis B virus [2] was greater than 1700 µM throughout. The CC50 in data set [3] was greater than 1700 µM.
As to `C/C=C/C(=O)OCCc1c(-c2ccccc2Cl)c2cc(Cl)ccc2[nH]c1=O`, the IC50 in the data set on Hepatitis B virus [1] came to 25 µM; in the data set with Hepatitis B virus [2], 22 µM. The CC50 in data set [3] worked out at 30 µM. Besides, the “Selectivity Index” value came to 1.2 in data set [4] and 1.3 in data set [5].
Turning to `O=C(OCCc1c(-c2ccccc2Cl)c2cc(Cl)ccc2[nH]c1=O)c1ccco1`, the IC50 amounted to 51 µM in the data set with Hepatitis B virus [1] and 58 µM with Hepatitis B virus [2]. In data set [3], this compound had a CC50 of 98 µM. Besides, the “Selectivity Index” value is on record as 1.9 in data set [4] and 1.6 in data set [5].
As to `O=c1cc(-c2ccccc2Cl)c2cc(Cl)ccc2[nH]1`, the results for the IC50 in the data set on Hepatitis B virus [1] and with Hepatitis B virus [2] were 460 µM and greater than 1000 µM, respectively.
With `O=C(CCC1CCCCC1)OCCc1c(-c2ccccc2Cl)c2cc(Cl)ccc2[nH]c1=O`, the IC50 in the data set on Hepatitis B virus [1] is 85 µM; with Hepatitis B virus [2] it was 110 µM. The compound further showed a CC50 in data set [3] of 160 µM. Also, the results for the “Selectivity Index” value in data set [4] and in data set [5] were 1.9 and 1.5, respectively.
In the case of `CC(=O)OCC(=O)OCCc1c(-c2ccccc2Cl)c2cc(Cl)ccc2[nH]c1=O`, the IC50 in the data set on Hepatitis B virus [1] was found to be 57 µM; in the data set on Hepatitis B virus [2], 71 µM. Moreover, it took 100 µM to reach half-maximal cytotoxicity in data set [3] (CC50). Moreover, the “Selectivity Index” value in data set [4] was determined as 1.8; in data set [5], 1.4.
On to `O=c1c(CCO)c(-c2ccccc2Cl)c2cc(Cl)ccc2n1Cc1c(F)cccc1F`, for which the IC50 in the data set with Hepatitis B virus [1] is 87 µM; with Hepatitis B virus [2] it was greater than 2300 µM. Moreover, the CC50 in data set [3] was greater than 2300 µM. Besides, in data set [4], the “Selectivity Index” value is recorded as greater than 2.6.
